“And” between values parts separate entries of the source, which are not always exact repeats. Identical values can stand only once.
Experiments:
P388 [1] = test: Compound was tested in vivo for the antitumor activity against P388 lymphocytic leukemia at dose level of 60 mg/kg; format: functional, Mus musculus
P388 [2] = test: Compound was tested in vivo for its antitumor activity against P388 lymphocytic leukemia at dose level of 60 mg/kg; format: functional, Mus musculus
P388 [3] = test: Compound was tested for the antitumor activity against P388 lymphocytic leukemia at dose level of 240 mg/kg; 6/6; format: functional, Mus musculus
P388 [4] = test: Compound was tested for the antitumor activity against P388 lymphocytic leukemia at dose level of 60 mg/kg; 6/6; format: functional, Mus musculus
P388 [5] = test: Compound was tested in vivo for its antitumor activity against P388 lymphocytic leukemia at dose level of 240 mg/kg; format: functional, Mus musculus
P388 [6] = test: Compound was tested in vivo for the antitumor activity against P388 lymphocytic leukemia at dose level of 120 mg/kg; format: functional, Mus musculus
P388 [7] = test: Compound was tested in vivo for the antitumor activity against P388 lymphocytic leukemia at dose level of 240 mg/kg; format: functional, Mus musculus
P388 [8] = test: Compound was tested in vivo for its antitumor activity against P388 lymphocytic leukemia at dose level of 120 mg/kg; format: functional, Mus musculus
P388 [9] = test: Compound was tested for the antitumor activity against P388 lymphocytic leukemia at dose level of 120 mg/kg; 6/6; format: functional, Mus musculus
P388 [10] = test: Compound was tested for the antitumor activity against P388 lymphocytic leukemia at dose level of 120 mg/kg; format: functional, Mus musculus
P388 [11] = test: Compound was tested for the antitumor activity against P388 lymphocytic leukemia at dose level of 240 mg/kg; format: functional, Mus musculus
P388 [12] = test: Compound was tested for the antitumor activity against P388 lymphocytic leukemia at dose level of 60 mg/kg; format: functional, Mus musculus
M5076 [13] = test: Compound was tested in vivo for the antitumor activity against solid tumor models at dose level of 800 mg/kg (M5076 assay); format: functional, Homo sapiens
M5076 [14] = test: Compound was tested for the antitumor activity against solid tumor models at dose level of 800 mg/kg (M5076 assay); format: functional
Homo sapiens [15] = test: Compound was tested in vivo for the antitumor activity against solid tumor models at dose level of 800 mg/kg (MX-1 assay); format: functional
[16] = Compound was tested in vivo for the antitumor activity against solid tumor models at dose level of 400 mg/kg (LOX assay); format: functional, Homo sapiens
[17] = Compound was tested for the antitumor activity against solid tumor models at dose level of 400 mg/kg (LOX assay); format: functional, Homo sapiens
Homo sapiens [18] = test: Compound was tested for the antitumor activity against solid tumor models at t dose level of 800 mg/kg (MX-1 assay); format: functional
[19] = Pseudo-first order rate constant for the reaction with 4-(p-Nitrobenzyl)pyridine
Summary of the method: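 Alkylating ability was measured against 4-(p-nitrobenzyl)pyridine (NBP), with 0.2 µmol alkylating agent and 240 µmol NBP as starting amounts. At timed points the mixture was diluted with acetone, mixed 3 s, and read at once at 570 nm. The blank was NBP, water, absolute ethanol, base solution and acetone. k' = slope of E570 vs time. Competing hydrolysis was assumed minor and neglected in the initial phase.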

P388 [20] = test: Compound was tested in vivo for the antitumor activity against P388 lymphocytic leukemia at dose level of 40 mg/kg; format: functional, Mus musculus
P388 [21] = test: Compound was tested for the antitumor activity against P388 lymphocytic leukemia at dose level of 40 mg/kg; 6/6; format: functional, Mus musculus
P388 [22] = test: Compound was tested in vivo for its antitumor activity against P388 lymphocytic leukemia at dose level of 240 mg/kg; Toxic dose; format: functional, organism-based; parameters: dose 240 mg/kg; details: Mus musculus
P388 [23] = test: Compound was tested in vivo for its antitumor activity against P388 lymphocytic leukemia at dose level of 40 mg/kg; format: functional, Mus musculus
P388 [24] = test: Compound was tested in vivo for the antitumor activity against P388 lymphocytic leukemia at dose level of 20 mg/kg; format: functional, Mus musculus
P388 [25] = test: Compound was tested in vivo for its antitumor activity against P388 lymphocytic leukemia at dose level of 120 mg/kg; Toxic dose; format: functional, organism-based; parameters: dose 120 mg/kg; details: Mus musculus
P388 [26] = test: Compound was tested in vivo for its antitumor activity against P388 lymphocytic leukemia at dose level of 20 mg/kg; format: functional, Mus musculus
P388 [27] = test: Compound was tested for the antitumor activity against P388 lymphocytic leukemia at dose level of 20 mg/kg; format: functional, Mus musculus
P388 [28] = test: Compound was tested for the antitumor activity against P388 lymphocytic leukemia at dose level of 40 mg/kg; format: functional, Mus musculus
P388 [29] = test: Compound was tested for the antitumor activity against P388 lymphocytic leukemia at dose level of 20 mg/kg; 6/6; format: functional, Mus musculus
P388 [30] = test: Compound was tested in vivo for the antitumor activity against P388 lymphocytic leukemia at dose level of 15 mg/kg; format: functional, Mus musculus
P388 [31] = test: Compound was tested for the antitumor activity against P388 lymphocytic leukemia at dose level of 30 mg/kg; 6/6; format: functional, Mus musculus
P388 [32] = test: Compound was tested in vivo for its antitumor activity against P388 lymphocytic leukemia at dose level of 30 mg/kg; format: functional, Mus musculus
P388 [33] = test: Compound was tested in vivo for the antitumor activity against P388 lymphocytic leukemia at dose level of 30 mg/kg; format: functional, Mus musculus
P388 [34] = test: Compound was tested in vivo for its antitumor activity against P388 lymphocytic leukemia and at dose level of 120 mg/kg; Toxic dose; format: functional, organism-based; parameters: dose 120 mg/kg; details: Mus musculus
P388 [35] = test: Compound was tested in vivo for its antitumor activity against P388 lymphocytic leukemia at dose level of 15 mg/kg; format: functional, Mus musculus
P388 [36] = test: Compound was tested for the antitumor activity against P388 lymphocytic leukemia at dose level of 120 mg/kg; 5/6; format: functional, Mus musculus
P388 [37] = test: Compound was tested for the antitumor activity against P388 lymphocytic leukemia at dose level of 15 mg/kg; format: functional, Mus musculus
P388 [38] = test: Compound was tested for the antitumor activity against P388 lymphocytic leukemia at dose level of 30 mg/kg; format: functional, Mus musculus
P388 [39] = test: Compound was tested for the antitumor activity against P388 lymphocytic leukemia at dose level of 15 mg/kg; 6/6; format: functional, Mus musculus
P388 [40] = test: Compound was tested for the antitumor activity against P388 lymphocytic leukemia at dose level of 240 mg/kg; 0/6; format: functional, Mus musculus
M5076 [41] = test: Compound was tested in vivo for the antitumor activity against solid tumor models at dose level of 50 mg/kg (M5076 assay); format: functional
M5076 [42] = test: Compound was tested for the antitumor activity against solid tumor models at dose level of 50 mg/kg (M5076 assay); format: functional
Homo sapiens [43] = test: Compound was tested in vivo for the antitumor activity against solid tumor models at dose level of 200 mg/kg (MX-1 assay); format: functional
Homo sapiens [44] = test: Compound was tested for the antitumor activity against solid tumor models at t dose level of 200 mg/kg (MX-1 assay); format: functional
[45] = Compound was tested in vivo for the antitumor activity against solid tumor models at dose level of 100 mg/kg (LOX assay); format: functional, Homo sapiens
[46] = Compound was tested for the antitumor activity against solid tumor models at dose level of 100 mg/kg (LOX assay); format: functional, Homo sapiens

Row | Compound | T/C (P388 [1]) | KE (P388 [2]) | TDS (P388 [3]) | TDS (P388 [4]) | KE (P388 [5]) | T/C (P388 [6]) | T/C (P388 [7]) | KE (P388 [8]) | TDS (P388 [9]) | Weight difference (P388 [10]) | Weight difference (P388 [11]) | Weight difference (P388 [12]) | K' [19] | KE (P388 [22]) | further results
1 | CC(C)NC(=O)OCc1c(-c2ccccc2)c(-c2ccccc2)n(C)c1COC(=O)NC(C)C | 142% | 0.59 | 6 | 6 | 3.74 | 160% | 181% | 2.06 | 6 | 1.5 g | -2.4 g | -1.1 g | 0.00321 abs/time |  | T/C (M5076 [13]): 178%; Weight difference (M5076 [14]): -2.8 g; T/C (Homo sapiens [15]): 0%; T/C [16]: 301%; Weight difference [17]: -3.3 g; Weight difference (Homo sapiens [18]): -5.3 g
2 | CC(C)NC(=O)OCc1c(COC(=O)NC(C)C)c(-c2ccccc2)n(C)c1-c1ccccc1 | 209% | 6.43 | 6 | 6 |  | 94% |  |  | 6 | -4.4 g | -5.5 g | -2.2 g | 0.00498 abs/time | Toxic | T/C (P388 [20]): 168%; TDS (P388 [21]): 6; KE (P388 [23]): 2.85; T/C (P388 [24]): 137% and 205%; KE (P388 [25]): Toxic; KE (P388 [26]): 0.08; Weight difference (P388 [27]): -0.1 g; Weight difference (P388 [28]): -1.6 g; TDS (P388 [29]): 6
3 | CC(C)NC(=O)OCc1c(-c2ccccc2)c(COC(=O)NC(C)C)n(C)c1-c1ccccc1 | 180% | 3.89 |  | 6 |  |  |  |  |  | -4.5 g |  | -3.8 g | 0.00112 abs/time | Toxic | T/C (P388 [30]): 134%; TDS (P388 [31]): 6; KE (P388 [32]): 0.88; T/C (P388 [33]): 150%; KE (P388 [34]): Toxic; KE (P388 [35]): -0.19; TDS (P388 [36]): 5; Weight difference (P388 [37]): -3.7 g; Weight difference (P388 [38]): -5.3 g; TDS (P388 [39]): 6; TDS (P388 [40]): 0; T/C (M5076 [41]): 139%; Weight difference (M5076 [42]): -2.5 g; T/C (Homo sapiens [43]): -3%; Weight difference (Homo sapiens [44]): -7.2 g; T/C [45]: 180%; Weight difference [46]: -3.5 g
4 | CC(C)NC(=O)OCc1c(-c2ccccc2)c(-c2ccccc2)c(COC(=O)NC(C)C)n1C | 107% | -1.44 |  |  | -1.51 | 98% | 101% | -1.56 |  | -0.2 g | -1.7 g | 0 g | 0.00669 abs/time |  | TDS ratio (P388 [10]): 6; TDS ratio (P388 [11]): 6; TDS ratio (P388 [12]): 6
